The values that follow come from ChEMBL document CHEMBL3352379, “Potent heterocyclic ligands for human complement c3a receptor” (J Med Chem, 2014).

Activity calls are given as the source filed them. The calls are words filed in the database; no cut-off is given here.

Experiment [1] has as its target T1, C3a anaphylatoxin chemotactic receptor (Homo sapiens, UniProt Q16581).
T1 sequence (Q16581 whole entry): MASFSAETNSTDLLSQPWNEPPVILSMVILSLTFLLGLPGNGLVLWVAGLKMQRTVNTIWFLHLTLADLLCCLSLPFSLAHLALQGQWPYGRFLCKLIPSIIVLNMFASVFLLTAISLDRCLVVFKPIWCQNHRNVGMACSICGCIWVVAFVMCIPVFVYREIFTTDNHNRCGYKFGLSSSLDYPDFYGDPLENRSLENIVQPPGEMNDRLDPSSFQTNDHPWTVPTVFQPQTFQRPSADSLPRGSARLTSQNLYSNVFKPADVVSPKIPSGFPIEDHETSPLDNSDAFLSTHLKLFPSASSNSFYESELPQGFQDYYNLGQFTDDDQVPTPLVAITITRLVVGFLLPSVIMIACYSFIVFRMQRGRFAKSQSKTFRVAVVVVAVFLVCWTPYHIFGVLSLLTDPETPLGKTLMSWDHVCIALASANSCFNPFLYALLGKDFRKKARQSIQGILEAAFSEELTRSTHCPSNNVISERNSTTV
The experiment is described as follows: Displacement of [125I]-C3a from C3AR in HMDMs by scintillation counting method. (In a radioligand displacement assay an active substance lowers the binding of a labelled ligand.)

Experiment [2] concerns the target T1, C3a anaphylatoxin chemotactic receptor. The experiment is described as follows: Antagonist activity against C3AR in HMDMs assessed as inhibition of C3a-induced intracellular calcium release by Fluo-3 AM dye based FLIPR assay. For orientation: Calcium assays in cells follow changes in intracellular calcium, usually with a dye or a luminescent sensor.
In experiment [3] the target is T2, C3a anaphylatoxin chemotactic receptor (Homo sapiens) (UniProt Q16581).
T2 sequence (whole entry): T1 sequence (Q16581 whole entry)
The experiment is described as follows: Agonist activity against C3AR in HMDMs assessed as increase in intracellular calcium release up to 100 uM by Fluo-3 AM dye based FLIPR assay. It counts as functional, cell-based. An outline of the steps: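 Overnight-plated HMDMs (5 × 10^4/well) loaded with 4 μM Fluo-3 AM for 1 h at 37 °C, washed into HBSS with 2.5 mM probenecid, 20 mM HEPES, pH 7.4; compound range added and Ca2+ fluorescence read ≥60 s (495/520 nm) by FLIPR.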

Experiment [4] deals with T2, C3a anaphylatoxin chemotactic receptor (Homo sapiens).
The target in experiment [5] is T1, C3a anaphylatoxin chemotactic receptor. In words: Agonist activity against C3AR in HMDMs assessed as increase in intracellular calcium release by Fluo-3 AM dye based FLIPR assay relative to 1 uM C3a.
The target in experiment [6] is T2, C3a anaphylatoxin chemotactic receptor (Homo sapiens). The source holds these as a separate data set.
The target is the same in experiment [7]. In words: Agonist activity against C3AR in C3a desensitized HMDMs assessed as increase in intracellular calcium release at 10 uM added 5 mins post C3a-induced desensitization by Fluo-3 AM dye based FLIPR. The experiment is classed as functional, cell-based. In outline:
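HMDMs desensitized with 300 nM C3a at t0, then given test agonist at 10 μM; calcium signal monitored on FLIPR after Fluo-3 AM loading (4 μM, 1 h, 37 °C) in HBSS with 2.5 mM probenecid, 20 mM HEPES, pH 7.4; excitation 495, emission 520 nm.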

Experiment [8] concerns the target T3, C5a anaphylatoxin chemotactic receptor 1 (Homo sapiens) (UniProt P21730).
T3 sequence (whole entry): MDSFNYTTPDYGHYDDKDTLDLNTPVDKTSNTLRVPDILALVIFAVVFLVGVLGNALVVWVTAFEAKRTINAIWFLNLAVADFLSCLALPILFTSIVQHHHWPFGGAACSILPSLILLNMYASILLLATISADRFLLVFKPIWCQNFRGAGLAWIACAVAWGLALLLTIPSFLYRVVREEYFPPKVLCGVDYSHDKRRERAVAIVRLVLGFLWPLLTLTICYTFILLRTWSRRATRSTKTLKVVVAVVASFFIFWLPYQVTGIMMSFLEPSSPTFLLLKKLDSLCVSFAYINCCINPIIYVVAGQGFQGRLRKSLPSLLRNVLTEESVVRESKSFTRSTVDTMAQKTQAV
The experiment is described as follows: Displacement of [125I]-C5a from C5AR in HMDMs 20 uM by scintillation counting method.

In experiment [9] the target is T2, C3a anaphylatoxin chemotactic receptor (Homo sapiens). The experiment is described as follows: Agonist activity against C3AR in HMDMs assessed as increase in IL-1beta mRNA expression at 300 nM incubated for 30 mins by qRT-PCR method. In outline:
(§1)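 HMDMs (CSF-differentiated CD14+ blood monocytes, day 7) seeded at 1 × 10^6 mL−1 and adhered overnight, then stimulated 30 min at 0.3 μM. RNA extracted; qRT-PCR normalized to 18S rRNA; fold change relative to untreated control; mean ± SEM of three independent experiments.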

Experiment [10] has the same target. The experiment is described as follows: Agonist activity against C3AR in HMDMs assessed as increase in TNFalpha mRNA expression at 300 nM incubated for 30 mins by qRT-PCR method. In outline:
as §1
In general terms: Quantitative PCR measures a nucleic acid by following its amplification.

Experiment [11] has the same target. The experiment is described as follows: Agonist activity against C3AR in HMDMs assessed as increase in CCL3 mRNA expression at 300 nM incubated for 30 mins by qRT-PCR method. An outline of the steps: as §1
Experiment [12] shares this target. The experiment is described as follows: Agonist activity against C3AR in HMDMs assessed as increase in IL-1beta mRNA expression at 300 nM incubated for 30 mins in presence of 30 mins pre-treatment with 10 uM (2-(2,2-Diphenylethoxy)acetyl)-L-arginine by qRT-PCR method. An outline of the steps: (§2)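 HMDMs seeded at 1 × 10^6 mL−1, adhered overnight, pretreated with C3aR antagonist (10 μM, 30 min), then stimulated 30 min at 0.3 μM. RNA extracted; qRT-PCR normalized to 18S rRNA; fold change relative to untreated control; mean ± SEM, three independent experiments.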

For experiment [13] the target is unchanged. In words: Agonist activity against C3AR in HMDMs assessed as increase in TNFalpha mRNA expression at 300 nM incubated for 30 mins in presence of 30 mins pre-treatment with 10 uM (2-(2,2-Diphenylethoxy)acetyl)-L-arginine by qRT-PCR method. In outline: as §2
Experiment [14] has the same target. The experiment is described as follows: Agonist activity against C3AR in HMDMs assessed as increase in CCL3 mRNA expression at 300 nM incubated for 30 mins in presence of 30 mins pre-treatment with 10 uM (2-(2,2-Diphenylethoxy)acetyl)-L-arginine by qRT-PCR method. In outline: as §2

Turning to `N=C(N)NCCC[C@H](NC(=O)c1noc(C(c2ccccc2)c2ccccc2)n1)C(=O)O`, the IC50 (commonly the point on the concentration scale where inhibition reaches its midpoint) was 0.054 µM in experiment [1] and 1 µM in [2].
For `N=C(N)NCCC[C@H](NC(=O)CNCC(c1ccccc1)c1ccccc1)C(=O)O`, the half-maximal inhibitory concentration (IC50) in experiment [1] was determined as 0.15 µM. In addition, the result in [3] was inactive.
For the compound `N=C(N)NCCC[C@H](NC(=O)c1nc(C(c2ccccc2)c2ccccc2)no1)C(=O)O`, the IC50 in [1] is 0.012 µM; in experiment [2], 1 µM.
With `N=C(N)NCCC[C@H](NC(=O)COCC(c1ccccc1)c1ccccc1)C(=O)O`, the 50% inhibitory concentration (IC50) is 0.01 µM in experiment [1] and 1.26 µM in [2]. Moreover, the outcome in experiment [3] was inactive.
As to `Cc1oc(C(c2ccccc2)c2ccccc2)nc1C(=O)N[C@@H](CCCNC(=N)N)C(=O)O`, the IC50 in experiment [1] amounted to 0.011 µM. In experiment [4], the pEC50 entry is “Active”.
Consider `N=C(N)NCCC[C@H](NC(=O)c1coc(C(c2ccccc2)c2ccccc2)n1)C(=O)O`, for which, in experiment [1], the IC50 came to 0.019 µM.
With `Cc1c(C(=O)N[C@@H](CCCNC(=N)N)C(=O)O)nc(C(c2ccccc2)c2ccccc2)n1C`, the concentration for half-maximal inhibition (IC50) in experiment [1] was found to be 0.031 µM. Also, the 50% effective concentration (EC50) (in general, the concentration giving half of the maximal effect) in experiment [5] turned out to be 0.04 µM.
In the case of `Cc1nc(C(c2ccccc2)c2ccccc2)oc1C(=O)N[C@@H](CCCNC(=N)N)C(=O)O`, the IC50 was 0.1 µM in [1] and 3.98 µM in experiment [2].
In experiment [1], `N=C(N)NCCC[C@H](NC(=O)CCCC(c1ccccc1)c1ccccc1)C(=O)O` had an IC50 of 0.096 µM. Besides, in experiment [3], the outcome was inactive.
For the compound `N=C(N)NCCC[C@H](NC(=O)c1nnc(C(c2ccccc2)c2ccccc2)o1)C(=O)O`, the IC50 in [1] was 0.967 µM; in [2], 19 µM.
In experiment [1], `N=C(N)NCCC[C@H](NC(=O)c1nc(C(c2ccccc2)c2ccccc2)[nH]c1-c1ccccc1)C(=O)O` registered an IC50 of 0.087 µM. Further, the EC50 in experiment [5] was above 31.6 µM.
Regarding `N=C(N)NCCC[C@H](NC(=O)CSCC(c1ccccc1)c1ccccc1)C(=O)O`, the IC50 in experiment [1] amounted to 0.008 µM. In addition, the outcome in experiment [3] was inactive.
On to `N=C(N)NCCC[C@H](NC(=O)c1oc(C(c2ccccc2)c2ccccc2)nc1-c1ccccc1)C(=O)O`, for which the half-maximal inhibitory concentration (IC50) in [1] amounted to 0.11 µM; in experiment [2] it was 2 µM.
As for `Cc1nc(C(c2ccccc2)c2ccccc2)n(C)c1C(=O)N[C@@H](CCCNC(=N)N)C(=O)O`, the IC50 in experiment [1] turned out to be 1.14 µM. Besides, the pIC50 result in experiment [6] was “inactive”. Moreover, in experiment [4], the pEC50 entry is “inactive”.
For `Cc1[nH]c(C(c2ccccc2)c2ccccc2)nc1C(=O)N[C@@H](CCCNC(=N)N)C(=O)O`, in [1], the IC50 was 0.01 µM. Further, in experiment [5], the EC50 was 0.0251 µM. In addition, the outcome in experiment [7], in experiment [12], in experiment [13] and in experiment [14] was inactive. For the same compound, the inhibition entry in [8] was “inactive”. The outcome in experiment [9], in experiment [10] and in experiment [11] was Active.
